Measurements from ChEMBL document CHEMBL3286171 (Eur J Med Chem, 2014).
The source made the active and inactive calls. The rule behind the calls is not given here.

Legend:
Acetylcholinesterase = Acetylcholinesterase (Electrophorus electricus, UniProt O42275); test: Inhibition of electric eel AChE using acetylthiocholine iodide as substrate preincubated for 20 mins followed by substrate addition measured after 5 mins by Ellman's method
Cholinesterase = Cholinesterase (Equus caballus, UniProt P81908); test: Inhibition of equine serum BuChE using butyrylthiocholine iodide as substrate preincubated for 20 mins followed by substrate addition measured after 25 mins by Ellman's method
In short: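 Ellman-type colorimetric assay in 0.1 M phosphate buffer pH 8.0 with 0.05 U/mL BuChE and 0.35 mM DTNB. Serial inhibitor dilutions pre-incubated with the mix for 20 min, then butyrylthiocholine iodide added (final 0.5 mM). […] At least three experiments in triplicate, mean ± SEM.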

[1] = Permeability in human Caco2 cells; settings: Caco-2
[2] = Apparent permeability in MDCK cells; settings: dog
[3] = Protein binding in plasma (unknown origin)
[4] = target: T1, Amine oxidase [flavin-containing] A (Rattus norvegicus, UniProt P21396); test: Inhibition of MAO-A in rat liver homogenate using [14C]-5HT as substrate preincubated for 30 mins followed by substrate addition measured after 20 mins by liquid scintillation counting analysis; type: tissue-based
T1 sequence (P21396 whole entry): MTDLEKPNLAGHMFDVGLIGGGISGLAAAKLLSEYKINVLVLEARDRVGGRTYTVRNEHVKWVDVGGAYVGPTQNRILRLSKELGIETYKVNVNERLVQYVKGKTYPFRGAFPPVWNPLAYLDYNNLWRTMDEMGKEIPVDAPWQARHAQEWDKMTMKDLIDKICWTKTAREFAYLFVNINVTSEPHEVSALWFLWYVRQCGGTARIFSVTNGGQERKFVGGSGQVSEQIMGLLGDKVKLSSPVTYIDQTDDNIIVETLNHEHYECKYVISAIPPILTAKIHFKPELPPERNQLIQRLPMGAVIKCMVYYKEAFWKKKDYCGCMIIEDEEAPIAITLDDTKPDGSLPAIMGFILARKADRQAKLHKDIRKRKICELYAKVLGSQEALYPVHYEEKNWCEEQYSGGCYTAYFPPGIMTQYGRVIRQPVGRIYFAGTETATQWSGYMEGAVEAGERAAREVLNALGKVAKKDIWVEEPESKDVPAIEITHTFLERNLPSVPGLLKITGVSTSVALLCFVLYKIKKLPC
In short: (§1)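 MAO source was rat liver homogenate. Enzyme pre-incubated 30 min with a range of inhibitor concentrations in 50 mM phosphate buffer, pH 7.4. Substrates: MAO A, 100 μM [14C]-5-HT (0.5 mCi/mmol), reaction 20 min; MAO B, 20 μM [14C]-PEA (2.5 mCi/mmol), reaction 4 min. Final volume 225 μl.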

[5] = Effective permeability across human intestinal membrane by Ussing chamber technique
[6] = target: T2, Amine oxidase [flavin-containing] B (Rattus norvegicus, UniProt P19643); test: Inhibition of MAO-B in rat liver homogenate using [14C]-phenylethylamine as substrate preincubated for 30 mins followed by substrate addition measured after 4 mins by liquid scintillation counting analysis; type: tissue-based; in short: as §1
T2 sequence (P19643 whole entry): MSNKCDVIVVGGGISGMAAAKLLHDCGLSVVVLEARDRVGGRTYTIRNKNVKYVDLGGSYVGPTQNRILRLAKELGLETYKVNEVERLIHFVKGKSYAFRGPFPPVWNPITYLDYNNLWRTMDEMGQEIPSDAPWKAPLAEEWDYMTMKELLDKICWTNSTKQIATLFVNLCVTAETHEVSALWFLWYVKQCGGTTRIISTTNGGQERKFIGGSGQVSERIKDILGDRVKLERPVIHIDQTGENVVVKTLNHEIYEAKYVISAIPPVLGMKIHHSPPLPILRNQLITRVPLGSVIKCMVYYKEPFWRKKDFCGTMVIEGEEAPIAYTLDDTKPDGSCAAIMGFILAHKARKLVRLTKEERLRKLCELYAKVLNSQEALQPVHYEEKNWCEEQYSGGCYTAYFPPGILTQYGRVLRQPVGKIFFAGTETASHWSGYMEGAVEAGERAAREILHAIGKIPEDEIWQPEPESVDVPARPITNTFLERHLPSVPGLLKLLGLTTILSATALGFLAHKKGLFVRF

[7] = Drug absorption in human intestine
[8] = Hepatotoxicity in human HepG2 cells assessed as cell viability at 1 uM by MTT assay relative to control; type: toxicity, cell-based; settings: read-out: Activity
[9] = target: T2, Amine oxidase [flavin-containing] B; test: Irreversible inhibition of MAO-B in rat liver homogenate assessed as recovery of enzyme activity at 20 uM preincubated for 30 mins followed by centrifugation and washing with PBS buffer; type: tissue-based
In short: (§2)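 Enzyme pre-incubated 30 min at 37 °C with inhibitor: 10 μM (MAO A) or 20 μM (MAO B). […] Three cycles of washing in 50 mM phosphate buffer pH 7.4 and centrifugation at 25,000 g, 10 min, 4 °C. Protein measured by Bradford; activity then assayed by the radiometric method. Six independent experiments in triplicate; Kruskal-Wallis analysis.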

[10] = target: T1, Amine oxidase [flavin-containing] A; test: Inhibition of MAO-A in rat liver homogenate; type: tissue-based
In short: (§3)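 Rat liver homogenate as the MAO source. The enzyme is pre-incubated 30 min with several inhibitor concentrations in 50 mM phosphate buffer, pH 7.4. […] Mean ± SEM of at least three experiments in quadruplicate.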

[11] = Metal chelating activity assessed as compound concentration required for zinc complex formation after 1 hr by UV-Vis spectrometric analysis; type: physicochemical
In short: (§4)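 UV-Vis spectra (220-300 nm) recorded in distilled water at room temperature in 1 cm quartz cells. Ligand at 10 μM with increasing CuSO4, Fe2(SO4)3 or ZnSO4. Incubation times: Cu(II) 5 min, Zn(II) 1 h, Fe(III) overnight. Stoichiometry found by Job's method, plotting absorbance at 257 nm against ligand mole fraction.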

[12] = target: Acetylcholinesterase (Electrophorus electricus) (UniProt O42275); test: Mixed-type inhibition of electric eel AChE using acetylthiocholine iodide as substrate at 0.5 to 5 uM by Lineweaver-Burk plot analysis
[13] = Metal chelating activity assessed as compound concentration required for copper complex formation after 5 mins by UV-Vis spectrometric analysis; type: physicochemical; in short: as §4
[14] = target: T2, Amine oxidase [flavin-containing] B; test: Inhibition of MAO-B in rat liver homogenate preincubated for 30 mins; type: tissue-based; in short: as §3
[15] = Hepatotoxicity in human HepG2 cells assessed as cell viability at 300 uM by MTT assay relative to control; type: toxicity, cell-based; settings: read-out: Activity
Mus musculus [16] = test: Cognitive enhancing effect in C57BL/6J mouse assessed as reversal of scopolamine-induced long-term memory deficit by measuring increase in latency time during probe session at 35 mg/kg, iv administered 90 mins prior to scopolamine-challenge measured after 24 hrs by passive avoidance test; type: functional, organism-based; set-up: dose 35 mg/kg
[17] = Hepatotoxicity in human HepG2 cells assessed as cell viability at 3 uM by MTT assay relative to control; type: toxicity, cell-based; settings: read-out: Activity
Mus musculus [18] = test: Cognitive enhancing effect in C57BL/6J mouse assessed as reversal of scopolamine-induced long-term memory deficit by measuring latency time during training session at 35 mg/kg, iv administered 90 mins prior to scopolamine-challenge measured after 24 hrs by passive avoidance test; type: functional, organism-based; set-up: dose 35 mg/kg
[19] = target: T1, Amine oxidase [flavin-containing] A; test: Irreversible inhibition of MAO-A in rat liver homogenate assessed as recovery of enzyme activity at 10 uM preincubated for 30 mins followed by centrifugation and washing with PBS buffer; type: tissue-based; in short: as §2
[20] = target: T2, Amine oxidase [flavin-containing] B; test: Inhibition of MAO-B in rat liver homogenate; type: tissue-based; in short: as §3
[21] = Hepatotoxicity in human HepG2 cells assessed as cell viability at 1000 uM by MTT assay relative to control; type: toxicity, cell-based; settings: read-out: Activity
[22] = Hepatotoxicity in human HepG2 cells assessed as cell viability at 100 uM by MTT assay relative to control; type: toxicity, cell-based; settings: read-out: Activity
[23] = Metal chelating activity assessed as compound concentration required for ferric ion complex formation by UV-Vis spectrometric analysis; type: physicochemical; in short: as §4
[24] = Hepatotoxicity in human HepG2 cells assessed as cell viability at 30 uM by MTT assay relative to control; type: toxicity, cell-based; settings: read-out: Activity
[25] = target: T1, Amine oxidase [flavin-containing] A; test: Inhibition of MAO-A in rat liver homogenate preincubated for 30 mins; type: tissue-based; in short: as §3
[26] = Hepatotoxicity in human HepG2 cells assessed as cell viability at 10 uM by MTT assay relative to control; type: toxicity, cell-based; settings: read-out: Activity
Mus musculus [27] = test: Cognitive enhancing effect in C57BL/6J mouse assessed as reversal of scopolamine-induced long-term memory deficit by measuring latency time during training session at 1 mg/kg, iv administered 90 mins prior to scopolamine-challenge measured after 24 hrs by passive avoidance test; type: functional, organism-based; set-up: dose 1 mg/kg
Mus musculus [28] = test: Cognitive enhancing effect in C57BL/6J mouse assessed as reversal of scopolamine-induced long-term memory deficit by measuring increase in latency time during probe session at 1 mg/kg, iv administered 90 mins prior to scopolamine-challenge measured after 24 hrs by passive avoidance test; type: functional, organism-based; set-up: dose 1 mg/kg

Acetylcholinesterase, sequence (O42275 whole entry): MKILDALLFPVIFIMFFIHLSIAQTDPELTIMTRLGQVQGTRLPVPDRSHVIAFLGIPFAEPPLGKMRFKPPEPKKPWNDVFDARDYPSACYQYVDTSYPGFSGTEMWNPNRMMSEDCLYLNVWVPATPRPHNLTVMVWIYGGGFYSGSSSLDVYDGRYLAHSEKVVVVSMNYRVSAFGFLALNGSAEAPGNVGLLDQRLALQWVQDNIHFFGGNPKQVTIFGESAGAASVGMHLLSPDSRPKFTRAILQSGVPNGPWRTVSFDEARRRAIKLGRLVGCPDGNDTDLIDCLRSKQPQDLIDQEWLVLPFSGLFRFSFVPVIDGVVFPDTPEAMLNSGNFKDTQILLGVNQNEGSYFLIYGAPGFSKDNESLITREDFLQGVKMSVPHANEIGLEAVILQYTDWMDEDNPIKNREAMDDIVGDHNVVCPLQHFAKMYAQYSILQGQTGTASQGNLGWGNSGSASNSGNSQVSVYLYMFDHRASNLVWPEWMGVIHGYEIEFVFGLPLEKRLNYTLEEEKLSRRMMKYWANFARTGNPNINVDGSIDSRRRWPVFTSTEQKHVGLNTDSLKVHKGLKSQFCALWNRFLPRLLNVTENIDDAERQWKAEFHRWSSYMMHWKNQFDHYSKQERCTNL
Cholinesterase, sequence (P81908 whole entry): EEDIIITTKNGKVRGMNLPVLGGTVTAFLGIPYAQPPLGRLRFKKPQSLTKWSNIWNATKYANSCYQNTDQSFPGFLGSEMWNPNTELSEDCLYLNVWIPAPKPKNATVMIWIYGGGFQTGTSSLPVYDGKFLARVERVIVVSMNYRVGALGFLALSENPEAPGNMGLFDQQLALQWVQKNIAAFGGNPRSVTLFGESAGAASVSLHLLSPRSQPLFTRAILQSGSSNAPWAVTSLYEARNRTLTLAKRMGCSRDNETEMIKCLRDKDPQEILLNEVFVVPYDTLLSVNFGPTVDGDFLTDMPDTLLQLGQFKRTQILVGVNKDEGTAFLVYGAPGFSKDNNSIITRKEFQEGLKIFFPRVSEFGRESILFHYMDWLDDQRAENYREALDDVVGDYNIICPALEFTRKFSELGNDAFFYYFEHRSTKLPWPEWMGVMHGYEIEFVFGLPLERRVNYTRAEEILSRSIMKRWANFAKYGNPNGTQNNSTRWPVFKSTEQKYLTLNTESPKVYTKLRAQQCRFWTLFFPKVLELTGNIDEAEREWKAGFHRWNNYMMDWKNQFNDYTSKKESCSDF
Acetylcholinesterase (Electrophorus electricus), sequence (O42275 24-633 limits assumed): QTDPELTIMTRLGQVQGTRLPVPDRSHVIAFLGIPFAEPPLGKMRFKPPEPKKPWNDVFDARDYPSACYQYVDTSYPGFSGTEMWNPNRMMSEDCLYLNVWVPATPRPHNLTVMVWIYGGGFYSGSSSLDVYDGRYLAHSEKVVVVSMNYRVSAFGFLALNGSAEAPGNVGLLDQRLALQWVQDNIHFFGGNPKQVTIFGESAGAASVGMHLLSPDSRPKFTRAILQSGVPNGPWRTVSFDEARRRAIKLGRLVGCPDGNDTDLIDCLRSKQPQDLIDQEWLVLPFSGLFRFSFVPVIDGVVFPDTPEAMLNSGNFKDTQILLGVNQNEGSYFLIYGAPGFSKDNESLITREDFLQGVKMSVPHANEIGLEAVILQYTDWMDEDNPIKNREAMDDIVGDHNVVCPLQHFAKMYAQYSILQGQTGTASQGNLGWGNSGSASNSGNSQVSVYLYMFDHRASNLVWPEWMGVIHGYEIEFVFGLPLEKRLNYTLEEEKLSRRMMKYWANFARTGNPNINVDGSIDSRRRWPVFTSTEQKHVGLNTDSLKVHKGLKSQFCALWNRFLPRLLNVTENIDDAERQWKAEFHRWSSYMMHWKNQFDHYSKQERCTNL

C#CCN(C)CCCOc1ccc(Cl)cc1Cl [CLORGILINE]
IC50 (Acetylcholinesterase): ≥ 500 µM | IC50 (Cholinesterase): ≥ 500 µM

C#CCN(C)[C@H](C)Cc1ccccc1 [SELEGILINE]
IC50 (Acetylcholinesterase): ≥ 500 µM

C#CCN(Cc1ccc(O)c2ncccc12)C1CCN(Cc2ccccc2)CC1
Papp [1]: 4.57 ×10⁻⁶ cm/s | IC50 (Acetylcholinesterase): ≥ 100 µM | Papp [2]: 35.1 ×10⁻⁶ cm/s | fraction unbound [3]: 0.273 | IC50 (Cholinesterase): ≥ 100 µM | IC50 [4]: ≥ 100 µM | Papp [5]: 447 ×10⁻⁶ cm/s | IC50 [6]: ≥ 100 µM | Fa [7]: 96.8%

C#CCN(Cc1ccc(O)c2ncccc12)CC1CCN(Cc2ccccc2)CC1
Papp [1]: 5.23 ×10⁻⁶ cm/s | Papp [2]: 32.6 ×10⁻⁶ cm/s | fraction unbound [3]: 0.236 | Papp [5]: 499 ×10⁻⁶ cm/s | Fa [7]: 96.8%

C#CCN(CCCC1CCN(Cc2ccccc2)CC1)Cc1ccc(O)c2ncccc12
Papp [1]: 5.41 ×10⁻⁶ cm/s | Papp [2]: 30.2 ×10⁻⁶ cm/s | fraction unbound [3]: 0.226 | Papp [5]: 624 ×10⁻⁶ cm/s | Fa [7]: 96.9%

C#CCN(Cc1ccc(O)c2ncccc12)C(C#N)CC1CCN(Cc2ccccc2)CC1 (racemic)
Papp [1]: 5.2 ×10⁻⁶ cm/s | Papp [2]: 32.2 ×10⁻⁶ cm/s | fraction unbound [3]: 0.216 | Papp [5]: 375 ×10⁻⁶ cm/s | Fa [7]: 96.9%

C#CCN(Cc1ccc(O)c2ncccc12)C(C#N)CCC1CCN(Cc2ccccc2)CC1 (racemic)
Papp [1]: 5.44 ×10⁻⁶ cm/s | IC50 (Acetylcholinesterase): 1.8 µM | viability at 1 µM [8]: 98.4% | Papp [2]: 30.6 ×10⁻⁶ cm/s | inhibition (INH) [9]: Active | inhibition (INH) [10]: Dose-dependent effect | Activity [11]: 0.65 mole fraction | inhibition [12]: Active | Activity [13]: 0.65 mole fraction | fraction unbound [3]: 0.2 | IC50 (Cholinesterase): 1.6 µM | IC50 [14]: 8.3 µM | viability at 300 µM [15]: 71.4% | Activity (Mus musculus [16]): Active | viability at 3 µM [17]: 94.8% | Activity (Mus musculus [18]): inactive | inhibition (INH) [19]: Active | inhibition (INH) [20]: Dose-dependent effect | viability at 1000 µM [21]: 51.5% | viability at 100 µM [22]: 85.6% | Activity [23]: 0.5 mole fraction | Papp [5]: 418 ×10⁻⁶ cm/s | viability at 30 µM [24]: 92.4% | IC50 [25]: 3.8 µM | Fa [7]: 97% | viability at 10 µM [26]: 94.4%

COc1cc2c(cc1OC)C(=O)C(CC1CCN(Cc3ccccc3)CC1)C2 (configuration not stated) [DONEPEZIL]
Activity (Mus musculus [27]): inactive | viability at 1 µM [8]: 98.6% | Activity (Mus musculus [28]): Active | fraction unbound [3]: 0.154 | viability at 300 µM [15]: 53.4% | viability at 3 µM [17]: 97% | viability at 1000 µM [21]: 40.9% | viability at 100 µM [22]: 80% | viability at 30 µM [24]: 83.5% | Fa [7]: 98% | viability at 10 µM [26]: 92.4%

C#CCN(CCC1CCN(Cc2ccccc2)CC1)Cc1ccc(O)c2ncccc12
Papp [1]: 5.44 ×10⁻⁶ cm/s | Papp [2]: 31.3 ×10⁻⁶ cm/s | fraction unbound [3]: 0.229 | Papp [5]: 559 ×10⁻⁶ cm/s | Fa [7]: 96.9%

C#CCN(Cc1ccc(O)c2ncccc12)C(C#N)C1CCN(Cc2ccccc2)CC1 (racemic)
Papp [1]: 4.93 ×10⁻⁶ cm/s | Papp [2]: 34.8 ×10⁻⁶ cm/s | fraction unbound [3]: 0.197 | Papp [5]: 336 ×10⁻⁶ cm/s | Fa [7]: 96.8%

C#CCN(C)Cc1ccc(O)c2ncccc12
Papp [1]: 4.29 ×10⁻⁶ cm/s | IC50 (Acetylcholinesterase): ≥ 100 µM | Papp [2]: 42.9 ×10⁻⁶ cm/s | fraction unbound [3]: 0.31 | IC50 [4]: 0.057 µM | Papp [5]: 250 ×10⁻⁶ cm/s | IC50 [6]: 1.5 µM | Fa [7]: 95.9%
